Assay [1] in a line: (§1) Antagonist activity against Voltage-gated sodium channel in Swiss-Webster mouse primary cerebrocortical neurons assessed as inhibition of veratridine-induced sodium influx by SBFI-AM dye based fluorescence assay. In short, it runs like this: (§2)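 Primary cortical neurons from E17 Swiss-Webster mouse embryos, plated at 1.5 × 10^5 cells/well and used at 7–9 days in vitro. Cells were loaded with 10 μM SBFI-AM plus 0.02% Pluronic F-127 for 1 h at 37 °C in Locke's buffer (pH 7.4), then equilibrated 15 min. Baseline was read for 60 s, then compound and/or veratridine was added. Ex 340/380 nm, em 505 nm, background-corrected 340/380 ratio. IC50 from a three-parameter logistic fit, 4–7 experiments.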

The species named for another assay is Mus musculus. Described as §1. In a few lines:
as §2

SMILES strings stand for the structures.

Broadly, the IC50 is the concentration that inhibits the measured activity by half.

On to `C[C@@H]1CCCC(=O)N(C)/C=C/CC[C@H](C)C(=O)O[C@@H](C(C)(C)C)C1`, for which, in assay [1], the IC50 was greater than 10 µM.

In the case of `CNC(=O)CCC[C@@H](C)C[C@@H](OC(=O)[C@H](C)CCCCO)C(C)(C)C`, the IC50 in assay [1] is greater than 10 µM.

As to `C[C@@H]1CCCC(=O)N(C)/C=C/CC[C@@H](C)C(=O)O[C@H](C(C)(C)C)C1`, in assay [1], the IC50 came to 19.1 µM.

Take `C[C@@H]1CCCC(=O)N(C)/C=C/CC[C@@H](C)C(=O)O[C@@H](C(C)(C)C)C1`: the IC50 in assay [1] was found to be 2.1 µM. For the same compound, in the assay filed under Mus musculus, the inhibition result is “Dose-dependent effect”.

As to `CNC(=O)CCC[C@@H](C)C[C@@H](OC(=O)[C@@H](C)CCCCO)C(C)(C)C`, the IC50 in assay [1] is greater than 10 µM.

For `CNC(=O)CCC[C@@H](C)C[C@@H](OC(=O)[C@H](C)CCCC(=O)O)C(C)(C)C`, the IC50 in assay [1] is greater than 10 µM.

With `C[C@@H]1CCCC(=O)N(C)CCCC[C@H](C)C(=O)O[C@@H](C(C)(C)C)C1`, in assay [1], the IC50 worked out at 4.5 µM.

On to `C[C@H]1CCCC(=O)N(C)/C=C/CC[C@@H](C)C(=O)O[C@H](C(C)(C)C)C1`, for which the IC50 in assay [1] is greater than 10 µM.

In the case of `C[C@@H]1CCCC(=O)N(C)/C=C/CC[C@H](C)C(=O)O[C@H](C(C)(C)C)C1`, the IC50 in assay [1] came out at 21 µM.

Regarding `C[C@@H]1CCCC(=O)N(C)CCCC[C@@H](C)C(=O)O[C@@H](C(C)(C)C)C1`, the IC50 in assay [1] is 3 µM.

In the case of `C[C@H](CCCC(N)=O)C[C@@H](OC(=O)[C@H](C)CC/C=C/I)C(C)(C)C`, the IC50 in assay [1] is greater than 10 µM.

For the compound `C[C@H]1CCCC(=O)N(C)/C=C/CC[C@H](C)C(=O)O[C@H](C(C)(C)C)C1`, in assay [1], the IC50 is 4 µM. Further, the inhibition result in the assay filed under Mus musculus was “Dose-dependent effect”.
